The values that follow come from ChEMBL document CHEMBL1142664, “Synthesis and biological evaluation of a new series of 2,3,5-substituted [1,2,4]-thiadiazoles as modulators of adenosine A1 receptors and their molecular mechanism of action” (J Med Chem, 2005).

Test [1] has as its target T1, Adenosine receptor A1 (Homo sapiens) (UniProt P30542).
T1 sequence (whole entry): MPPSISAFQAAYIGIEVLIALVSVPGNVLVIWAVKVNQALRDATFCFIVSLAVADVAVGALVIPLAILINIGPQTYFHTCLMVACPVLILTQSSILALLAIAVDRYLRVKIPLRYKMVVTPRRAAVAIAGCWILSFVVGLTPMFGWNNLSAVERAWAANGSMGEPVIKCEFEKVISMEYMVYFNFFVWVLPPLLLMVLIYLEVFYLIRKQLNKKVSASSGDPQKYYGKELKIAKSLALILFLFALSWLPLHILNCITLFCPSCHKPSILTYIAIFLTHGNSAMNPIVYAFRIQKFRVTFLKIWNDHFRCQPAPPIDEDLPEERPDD
Briefly: Inhibition of [3H]DPCPX binding to human Adenosine A1 receptor at 10e-6 M. An outline of the steps:
(§1)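 Human A1 receptors expressed in CHO-cell membranes, incubated 60 min at 25 °C in 50 mM Tris-HCl (pH 7.4) with the compound at a fixed concentration. Conditions were [3H]CCPA ~1.0 nM with 20 µg protein, or [3H]DPCPX ~1.6 nM with 10 µg protein. Nonspecific binding was defined with 10 µM DPCPX, and samples were filtered and counted. Results are % specific binding remaining, as means of three experiments in duplicate.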

Test [2] concerns the target T1, Adenosine receptor A1 (Homo sapiens). Briefly: Inhibition of [3H]CCPA binding to human Adenosine A1 receptor at 10e-7 M. The gist of the method: as §1
Test [3] shares this target. Briefly: Inhibition of [3H]CCPA binding to human Adenosine A1 receptor at 10e-6 M. The gist of the method:
as §1

For test [4] the target is unchanged. Briefly: Dissociation constant for [3H]-CCPA binding to Adenosine A1 receptor in the presence of compound. The gist of the method:
(§2)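 Kinetics on membranes (30 µg) from CHO cells expressing recombinant human A1 receptors, using [3H]CCPA at 1 nM, with or without compound. Association was started by adding membranes to the radioligand. For dissociation, membranes were preloaded with radioligand for 60 min at 25 °C, then 100 µM 8-cyclopentyltheophylline was added. Bound ligand was separated by GF/B filtration and counted by scintillation; t1/2 and rate constants were derived.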

Test [5] has the same target. Briefly: Association constant for [3H]CCPA binding to Adenosine A1 receptor in the presence of compound. An outline of the steps:
as §2

Test [6] shares this target. As to the kind of experiment: Association half life for [3H]CCPA binding to Adenosine A1 receptor in the presence of compound. An outline of the steps:
as §2

Test [7] has the same target. As to the kind of experiment: Dissociation half life of [3H]CCPA binding to Adenosine A1 receptor. An outline of the steps:
as §2

The target is the same in test [8]. Briefly: Association half life for [3H]-CCPA binding to Adenosine A1 receptor in the presence of compound. An outline of the steps: as §2
Test [9] has the same target. Briefly: Dissociation half life for [3H]CCPA binding to Adenosine A1 receptor in the presence of compound. An outline of the steps: as §2

For the molecule `C/N=c1/nc(-c2ccccc2)n(-c2cccc(C)c2)s1`, the values for the Specific binding in test [1], in [2] and in [3] were 132%, 96% and 23%, respectively.
For `Cc1cccc(-n2s/c(=N/CCCO)nc2-c2ccccc2)c1`, the Specific binding in test [1] was determined as 142%; in test [2], 97%; in [3] it was 29%.
As to `CCC/N=c1/nc(-c2ccccc2)n(-c2cccc(C)c2)s1`, the figures for the Specific binding in [1], in [2] and in [3] were 126%, 97% and 29%, respectively.
On to `c1ccc(C/N=c2\nc(-c3ccccc3)n(-c3ccccc3)s2)cc1`, for which the Specific binding is 124% in test [1], 101% in test [2] and 43% in test [3].
On to `c1ccc(/N=c2/nc(-c3ccccc3)n(-c3ccccc3)s2)cc1`, for which the Specific binding in test [1] amounted to 106%; in [2] it was 104%; in test [3], 66%.
With `Cc1cccc(-n2s/c(=N/C3CCCC3)nc2-c2ccccc2)c1`, the Specific binding in [1] is 101%; in test [2], 96%; in test [3], 35%.
As for `CCCC/N=c1/nc(-c2ccccc2)n(-c2cccc(C)c2)s1`, the Specific binding in [1] is 114%; in test [2], 99%; in [3] it was 36%.
In the same order, the values of `Cc1cccc(-n2s/c(=N\C(C)C)nc2-c2ccccc2)c1` are 121%, 100% and 29%.
For `c1ccc(-c2n/c(=N/C3CCCC3)sn2-c2ccccc2)cc1`, in [4], the Koff came to 0.058 min⁻¹. Further, the values for the Specific binding in test [1], in test [2] and in test [3] were 123%, 100% and 25%, respectively. In addition, the k on in test [5] is 4.17e+06 M⁻¹ s⁻¹. The values for the T1/2 in [6] and in test [7] were 2.9 min and 12 min, respectively.
Consider `CC/N=c1/nc(-c2ccccc2)n(-c2cccc(C)c2)s1`, for which the Specific binding in [1] turned out to be 125%; in [2] it was 100%; in test [3], 24%.
Take `Cc1cccc(-n2s/c(=N\Cc3ccccc3)nc2-c2ccccc2)c1`: the Specific binding in test [1] is 116%; in test [2] it was 99%; in [3], 66%.
As to `CCC/N=c1/nc(-c2ccccc2)n(-c2ccccc2)s1`, the Specific binding in [1] turned out to be 135%; in [2], 98%; in [3], 26%.
For the molecule `OCCC/N=c1/nc(-c2ccccc2)n(-c2ccccc2)s1`, the Specific binding in test [1] is 127%; in test [2], 106%; in test [3] it was 27%.
`CC/N=c1/nc(-c2ccccc2)n(-c2ccccc2)s1`: the values for the Specific binding in test [1], in [2] and in test [3] were 134%, 99% and 20%, respectively.
Take `C/N=c1\nc(C2C=CC=CC2)n(C2C=CC=CC2)s1` (configuration not stated): in test [4], the Koff amounted to 0.056 min⁻¹. For the same molecule, the Specific binding in test [1] worked out at 122%; in test [2] it was 97%; in test [3] it was 16%. Besides, the T1/2 worked out at 2 min in test [8] and 12.4 min in [9]. Moreover, the k on in test [5] came out at 5.83e+06 M⁻¹ s⁻¹.
In the case of `CC(C)/N=c1/nc(-c2ccccc2)n(-c2ccccc2)s1`, the Specific binding in [1] is 126%; in test [2] it was 97%; in test [3], 23%.
Regarding `CCCC/N=c1/nc(-c2ccccc2)n(-c2ccccc2)s1`, the Specific binding in [1] came to 126%; in test [2], 101%; in [3], 27%.
In the case of `Cc1cccc(-n2s/c(=N\c3ccccc3)nc2-c2ccccc2)c1`, the figures for the Specific binding in [1], in test [2] and in test [3] were 107%, 96% and 89%, respectively.
